Assay results reported in ChEMBL document CHEMBL4196175, “First SAR Study for Overriding NRAS Mutant Driven Acute Myeloid Leukemia” (J Med Chem, 2018).
Activity calls are given as the source filed them. The rule behind the calls is not given here.

What was measured:
Activated CDC42 kinase 1 [1] = molecular target: T1, Activated CDC42 kinase 1 (Homo sapiens, UniProt Q07912); assay: Inhibition of ACK1 in human OCI-AML3 cells harboring NRAS Q61L mutant assessed as reduction in P70S6K1 phosphorylation at Thr421/Ser424 after 2 hrs by Western blot analysis; assay type: cell-based
In short: (§1)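 Ba/F3-NRAS-G12D or OCI-AML3 cells exposed 2 h to compounds (1 µM, or a dose series in OCI-AML3); phospho-p70S6K1, phospho-AKT S473, phospho-JNK and phospho-p38 assessed by western blot, actin as loading control.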
Target sequence in this assay (Q07912 whole entry, looked up): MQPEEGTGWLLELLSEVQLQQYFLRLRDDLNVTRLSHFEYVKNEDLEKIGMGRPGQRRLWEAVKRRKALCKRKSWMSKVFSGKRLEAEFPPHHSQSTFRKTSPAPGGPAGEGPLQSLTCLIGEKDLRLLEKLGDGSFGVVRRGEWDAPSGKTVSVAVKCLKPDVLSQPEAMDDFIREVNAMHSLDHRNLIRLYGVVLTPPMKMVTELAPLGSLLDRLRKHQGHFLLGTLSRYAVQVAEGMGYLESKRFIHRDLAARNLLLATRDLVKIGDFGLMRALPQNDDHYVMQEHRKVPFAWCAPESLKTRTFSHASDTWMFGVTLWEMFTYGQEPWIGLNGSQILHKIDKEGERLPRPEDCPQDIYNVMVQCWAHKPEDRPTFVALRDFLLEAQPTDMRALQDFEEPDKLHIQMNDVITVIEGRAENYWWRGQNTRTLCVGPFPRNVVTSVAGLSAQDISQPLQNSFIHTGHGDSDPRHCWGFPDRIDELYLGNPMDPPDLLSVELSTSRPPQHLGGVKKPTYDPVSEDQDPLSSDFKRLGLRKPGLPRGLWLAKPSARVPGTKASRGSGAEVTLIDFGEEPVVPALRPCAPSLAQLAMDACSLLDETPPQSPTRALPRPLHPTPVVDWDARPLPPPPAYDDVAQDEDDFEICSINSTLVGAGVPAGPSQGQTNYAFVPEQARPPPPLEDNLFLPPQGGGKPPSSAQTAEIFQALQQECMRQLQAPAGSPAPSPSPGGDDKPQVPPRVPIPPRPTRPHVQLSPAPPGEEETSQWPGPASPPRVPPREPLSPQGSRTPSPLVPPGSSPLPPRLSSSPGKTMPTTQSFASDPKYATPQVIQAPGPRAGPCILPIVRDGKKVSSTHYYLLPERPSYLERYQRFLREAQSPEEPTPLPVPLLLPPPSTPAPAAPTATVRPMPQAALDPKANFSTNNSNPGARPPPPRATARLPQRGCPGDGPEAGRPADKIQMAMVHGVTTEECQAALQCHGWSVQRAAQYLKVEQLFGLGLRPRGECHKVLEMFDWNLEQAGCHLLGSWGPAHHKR

[2] = molecular target: Activated CDC42 kinase 1 (Mus musculus) (UniProt O54967); assay: Inhibition of ACK1 in mouse BA/F3 cells harboring NRAS-G12D mutant assessed as reduction in P70S6K1 phosphorylation at Thr421/Ser424 at 1 uM after 2 hrs by Western blot analysis; assay type: cell-based; in short: as §1
Sequence of Activated CDC42 kinase 1 (Mus musculus) (O54967 whole entry): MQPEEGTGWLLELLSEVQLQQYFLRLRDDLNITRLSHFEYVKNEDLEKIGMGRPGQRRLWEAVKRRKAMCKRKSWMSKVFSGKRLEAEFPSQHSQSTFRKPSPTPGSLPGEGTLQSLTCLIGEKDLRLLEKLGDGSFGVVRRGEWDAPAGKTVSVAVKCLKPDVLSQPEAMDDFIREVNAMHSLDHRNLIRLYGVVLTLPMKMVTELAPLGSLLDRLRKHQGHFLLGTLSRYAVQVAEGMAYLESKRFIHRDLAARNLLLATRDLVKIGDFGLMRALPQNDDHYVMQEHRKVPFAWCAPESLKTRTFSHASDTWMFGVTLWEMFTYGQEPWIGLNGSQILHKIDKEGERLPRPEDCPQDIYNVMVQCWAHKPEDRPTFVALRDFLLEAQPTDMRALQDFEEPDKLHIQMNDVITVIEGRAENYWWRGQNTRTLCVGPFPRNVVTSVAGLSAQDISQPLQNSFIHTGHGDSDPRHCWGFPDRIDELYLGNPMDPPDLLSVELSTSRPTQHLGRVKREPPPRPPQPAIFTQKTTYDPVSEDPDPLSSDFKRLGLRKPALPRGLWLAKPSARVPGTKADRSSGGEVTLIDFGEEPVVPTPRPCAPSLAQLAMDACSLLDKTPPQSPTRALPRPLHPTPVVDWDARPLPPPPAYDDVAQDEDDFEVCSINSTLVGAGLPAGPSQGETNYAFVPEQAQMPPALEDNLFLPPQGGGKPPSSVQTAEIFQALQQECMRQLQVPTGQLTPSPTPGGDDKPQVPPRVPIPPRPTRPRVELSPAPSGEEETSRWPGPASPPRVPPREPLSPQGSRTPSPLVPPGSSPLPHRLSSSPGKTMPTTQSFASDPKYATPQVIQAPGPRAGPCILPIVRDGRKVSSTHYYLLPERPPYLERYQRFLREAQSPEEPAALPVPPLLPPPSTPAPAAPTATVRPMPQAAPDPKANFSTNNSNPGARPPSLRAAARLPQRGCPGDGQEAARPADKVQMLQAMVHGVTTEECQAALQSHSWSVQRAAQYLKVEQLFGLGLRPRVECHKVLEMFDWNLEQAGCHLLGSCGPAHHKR

OCI-AML-3 [3] = assay: Induction of apoptosis in human OCI-AML3 cells harboring NRAS Q61L mutant assessed as increase in cleaved PARP levels at 1 uM after 24 hrs by Western blot analysis; assay type: functional, cell-based
In short: (§2)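 Cells treated 24 h with indicated concentrations (1 µM; 5 µM also used in Ba/F3-NRAS-G12D); cleaved PARP, cleaved caspase 3, bcl-2 and MCL1 detected by western blot with actin as loading control.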

OCI-AML-3 [4] = assay: Inhibition of anchorage-independent cell growth in human OCI-AML3 cells harboring NRAS Q61L mutant assessed as reduction in colony size at 0.1 to 1 uM after 14 days by iodonitrotetrazolium chloride staining-based soft agar assay; assay type: functional
In short: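 OCI-AML3 cells embedded in 0.7% low-melting agar, incubated 2 weeks with compound at 0.1 or 1 µM; colony number and colony size per well measured by automated image analysis; n = 3 per condition, SD, one-way ANOVA.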

Mus musculus = organism: Mus musculus; assay: Inhibition of ACK1/GCK in mouse BA/F3 cells assessed as reduction in NRAS-G12D mutant-mediated cell proliferation after 72 hrs by celltiter-glo assay; assay type: cell-based
CYP2D6 = CYP2D6 (Homo sapiens, UniProt P10635); assay: Inhibition of CYP2D6 (unknown origin) assessed as activity remaining at 10 uM relative to control; assay type: ADME; details: read-out: Activity
Sequence of CYP2D6 (P10635 whole entry): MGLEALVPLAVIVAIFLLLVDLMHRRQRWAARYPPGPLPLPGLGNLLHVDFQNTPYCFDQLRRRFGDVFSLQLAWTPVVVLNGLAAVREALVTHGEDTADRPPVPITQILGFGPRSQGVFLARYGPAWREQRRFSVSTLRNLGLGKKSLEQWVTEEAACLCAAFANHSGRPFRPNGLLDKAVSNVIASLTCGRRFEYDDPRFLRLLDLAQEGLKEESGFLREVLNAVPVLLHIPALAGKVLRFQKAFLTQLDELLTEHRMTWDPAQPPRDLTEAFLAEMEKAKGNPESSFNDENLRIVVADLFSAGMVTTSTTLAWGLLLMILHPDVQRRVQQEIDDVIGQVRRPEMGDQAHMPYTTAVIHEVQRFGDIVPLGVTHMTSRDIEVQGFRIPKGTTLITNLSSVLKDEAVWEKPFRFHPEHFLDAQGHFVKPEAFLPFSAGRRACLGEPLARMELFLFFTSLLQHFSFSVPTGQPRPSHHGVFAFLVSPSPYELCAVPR

OCI-AML-3 [5] = assay: Induction of apoptosis in human OCI-AML3 cells harboring NRAS Q61L mutant assessed as increase in apoptotic cells at 1 uM after 24 hrs by annexin V/propidium iodide staining based FACS analysis relative to control; assay type: functional
In short: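 Apoptosis scored by flow cytometry after FITC-annexin V/propidium iodide dual staining following 24 h exposure, at 1 µM or a range of indicated concentrations; three independent experiments, mean with SD, one-way ANOVA.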

OCI-AML-3 [6] = assay: Cell cycle arrest in human OCI-AML3 cells harboring NRAS Q61L mutant assessed as accumulation at G0/G1 phase at 1 uM after 24 hrs by propidium iodide staining based FACS analysis; assay type: functional
In short: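 OCI-AML3 cells treated 24 h at indicated concentrations, including 1 µM; cell-cycle phase distribution measured by flow cytometry after propidium iodide staining.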

CYP3A4 = CYP3A4 (Homo sapiens, UniProt P08684); assay: Inhibition of CYP3A4 (unknown origin) assessed as activity remaining at 10 uM relative to control; assay type: ADME; details: read-out: Activity
Sequence of CYP3A4 (P08684 whole entry): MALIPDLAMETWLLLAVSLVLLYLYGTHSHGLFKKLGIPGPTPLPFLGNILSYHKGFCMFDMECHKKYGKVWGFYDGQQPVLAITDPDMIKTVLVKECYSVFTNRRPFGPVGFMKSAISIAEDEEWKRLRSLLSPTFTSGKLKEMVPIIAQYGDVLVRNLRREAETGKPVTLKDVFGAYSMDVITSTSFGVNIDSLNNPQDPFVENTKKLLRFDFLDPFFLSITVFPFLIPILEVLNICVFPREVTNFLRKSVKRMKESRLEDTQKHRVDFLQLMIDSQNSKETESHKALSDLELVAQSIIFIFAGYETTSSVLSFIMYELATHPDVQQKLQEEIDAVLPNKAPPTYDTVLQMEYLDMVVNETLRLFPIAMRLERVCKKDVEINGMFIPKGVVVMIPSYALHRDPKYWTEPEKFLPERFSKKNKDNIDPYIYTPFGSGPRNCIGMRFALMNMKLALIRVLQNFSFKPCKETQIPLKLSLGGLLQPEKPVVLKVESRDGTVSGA

OCI-AML-3 [7] = assay: Induction of apoptosis in human OCI-AML3 cells harboring NRAS Q61L mutant assessed as decrease in bcl2 levels at 1 uM after 24 hrs by Western blot analysis; assay type: functional, cell-based; in short: as §2
[8] = molecular target: T2, Mitogen-activated protein kinase kinase kinase kinase 2 (Homo sapiens, UniProt Q12851); assay: Inhibition of GCK (unknown origin) by radiometric biochemical kinase assay
T2 sequence (Q12851 whole entry): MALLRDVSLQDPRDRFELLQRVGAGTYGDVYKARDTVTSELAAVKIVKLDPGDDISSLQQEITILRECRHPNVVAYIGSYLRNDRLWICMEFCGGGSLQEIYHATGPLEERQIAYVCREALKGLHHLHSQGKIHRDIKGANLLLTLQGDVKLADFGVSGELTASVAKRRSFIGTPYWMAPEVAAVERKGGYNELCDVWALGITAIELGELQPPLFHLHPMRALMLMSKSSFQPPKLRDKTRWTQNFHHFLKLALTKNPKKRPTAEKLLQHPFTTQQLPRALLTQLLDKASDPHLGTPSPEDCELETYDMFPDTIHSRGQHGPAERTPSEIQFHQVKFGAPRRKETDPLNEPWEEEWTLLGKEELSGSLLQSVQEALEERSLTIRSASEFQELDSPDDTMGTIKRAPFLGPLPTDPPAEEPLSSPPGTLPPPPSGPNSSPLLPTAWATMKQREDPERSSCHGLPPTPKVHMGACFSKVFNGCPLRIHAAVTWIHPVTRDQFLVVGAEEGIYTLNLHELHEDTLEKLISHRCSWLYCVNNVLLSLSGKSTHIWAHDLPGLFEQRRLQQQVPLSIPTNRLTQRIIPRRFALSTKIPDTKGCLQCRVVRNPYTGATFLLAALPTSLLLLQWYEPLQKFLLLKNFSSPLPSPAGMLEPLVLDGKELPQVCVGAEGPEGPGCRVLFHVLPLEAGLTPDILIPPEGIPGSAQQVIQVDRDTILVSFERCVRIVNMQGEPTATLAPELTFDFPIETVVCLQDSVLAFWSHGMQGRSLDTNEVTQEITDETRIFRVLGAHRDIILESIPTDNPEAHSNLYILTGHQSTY

CYP2C9 = CYP2C9 (Homo sapiens, UniProt P11712); assay: Inhibition of CYP2C9 (unknown origin) assessed as activity remaining at 10 uM relative to control; assay type: ADME; details: read-out: Activity
Sequence of CYP2C9 (P11712 whole entry): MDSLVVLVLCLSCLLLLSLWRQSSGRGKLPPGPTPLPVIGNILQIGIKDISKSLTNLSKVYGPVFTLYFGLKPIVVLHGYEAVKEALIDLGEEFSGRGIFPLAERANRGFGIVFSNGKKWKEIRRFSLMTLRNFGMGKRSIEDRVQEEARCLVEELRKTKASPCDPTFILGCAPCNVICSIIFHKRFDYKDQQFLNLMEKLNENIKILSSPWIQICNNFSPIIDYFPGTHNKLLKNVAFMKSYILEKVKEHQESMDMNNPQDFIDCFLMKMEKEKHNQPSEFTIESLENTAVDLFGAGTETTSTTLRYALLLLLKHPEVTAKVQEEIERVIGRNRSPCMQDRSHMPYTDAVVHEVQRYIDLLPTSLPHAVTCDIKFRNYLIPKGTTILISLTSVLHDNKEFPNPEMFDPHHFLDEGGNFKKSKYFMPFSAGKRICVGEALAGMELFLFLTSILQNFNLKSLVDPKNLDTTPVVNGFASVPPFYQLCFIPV

[9] = molecular target: T3, Mitogen-activated protein kinase kinase kinase kinase 2 (Homo sapiens) (UniProt Q12851); assay: Inhibition of GCK in human OCI-AML3 cells harboring NRAS Q61L mutant assessed as reduction in p38 phosphorylation at Thr180/Tyr182 at 1 uM after 2 hrs by Western blot analysis; assay type: cell-based; in short: as §1
T3 sequence (whole entry): T2 sequence (Q12851 whole entry)

[10] = molecular target: Activated CDC42 kinase 1 (Mus musculus) (UniProt O54967); assay: Inhibition of ACK1 in mouse BA/F3 cells harboring NRAS-G12D mutant assessed as reduction in AKT phosphorylation at S473 at 1 uM after 2 hrs by Western blot analysis; assay type: cell-based; in short: as §1
Activated CDC42 kinase 1 [11] = molecular target: T1, Activated CDC42 kinase 1; assay: Inhibition of ACK1 in human OCI-AML3 cells harboring NRAS Q61L mutant assessed as reduction in AKT phosphorylation at S473 at 1 uM after 2 hrs by Western blot analysis; assay type: cell-based; in short: as §1
Target sequence in this assay (Q07912 whole entry, looked up): as the sequence (Q07912 whole entry, looked up) above

[12] = Growth inhibition of parental mouse BA/F3 cells after 72 hrs by celltiter-glo assay; assay type: cell-based, BaF3
[13] = Growth inhibition of parental human U937 cells after 72 hrs by celltiter-glo assay; assay type: cell-based, U-937
OCI-AML-3 [14] = assay: Induction of apoptosis in human OCI-AML3 cells harboring NRAS Q61L mutant assessed as increase in cleaved caspase-3 levels at 1 uM after 24 hrs by Western blot analysis; assay type: functional, cell-based; in short: as §2
OCI-AML-3 [15] = assay: Growth inhibition of human OCI-AML3 cells harboring NRAS-Q61L mutant after 72 hrs by celltiter-glo assay; assay type: functional; details: OCI-AML-3, 72 h
Activated CDC42 kinase 1 [16] = molecular target: T1, Activated CDC42 kinase 1; assay: Inhibition of ACK1 (unknown origin) by radiometric biochemical kinase assay
Target sequence in this assay (Q07912 whole entry): as the sequence (Q07912 whole entry, looked up) above

OCI-AML-3 [17] = assay: Growth inhibition of ACK1/GCK knockdown human OCI-AML3 cells harboring NRAS-Q61L mutant at 0.2 uM after 72 hrs by celltiter-glo assay; assay type: functional, cell-based

Cc1ccc(NC(=O)c2cccc(C(F)(F)F)c2)cc1N1Cc2cnc(N)nc2N(C)C1=O
inhibition (Activated CDC42 kinase 1 [1]): Dose-dependent effect
reduction in P70S6K1 phosphorylation (active/inactive) [2]: Active
Activity (OCI-AML-3 [3]): Active
growth inhibition (GI) (OCI-AML-3 [4]): Active
GI50 (Mus musculus): 223 nM
activity at 10 µM (CYP2D6): 82.2%
Activity (OCI-AML-3 [5]): 15 - 30%
Activity (OCI-AML-3 [6]): Active
activity at 10 µM (CYP3A4): > 100%
Activity (OCI-AML-3 [7]): Active
IC50 [8]: 28 nM
activity at 10 µM (CYP2C9): 68.1%
inhibition [9]: Active
reduction in AKT S473 phosphorylation (qualitative) [10]: Active
reduction in AKT S473 phosphorylation (qualitative) (Activated CDC42 kinase 1 [11]): Active
GI50 at 72 h [12]: 2110 nM
GI50 at 72 h [13]: 4970 nM
Activity (OCI-AML-3 [14]): Active
GI50 (OCI-AML-3 [15]): 466 nM
IC50 (Activated CDC42 kinase 1 [16]): 18 nM

CCN1CCN(C(=O)c2ccc(Nc3ncc4c(n3)N(C)C(=O)N(c3cc(NC(=O)c5cccc(C(F)(F)F)c5)ccc3C)C4)cn2)CC1
reduction in P70S6K1 phosphorylation (active/inactive) [2]: Active
growth inhibition (GI) (OCI-AML-3 [17]): Active
GI50 (Mus musculus): 107 nM
activity at 10 µM (CYP2D6): 32.8%
activity at 10 µM (CYP3A4): 94.2%
IC50 [8]: 2 nM
activity at 10 µM (CYP2C9): 29%
inhibition [9]: Active
reduction in AKT S473 phosphorylation (qualitative) [10]: Active
reduction in AKT S473 phosphorylation (qualitative) (Activated CDC42 kinase 1 [11]): Active
GI50 at 72 h [12]: 728 nM
GI50 at 72 h [13]: 6480 nM
GI50 (OCI-AML-3 [15]): 122 nM
IC50 (Activated CDC42 kinase 1 [16]): 13 nM

Cc1ccc(Nc2ncc3c(n2)N(C)C(=O)N(c2cc(NC(=O)c4ccc(CN5CCC(N(C)C)C5)c(C(F)(F)F)c4)ccc2C)C3)cn1 (centres undefined)
reduction in P70S6K1 phosphorylation (active/inactive) [2]: Active
growth inhibition (GI) (OCI-AML-3 [4]): Active
GI50 (Mus musculus): 23 nM
activity at 10 µM (CYP2D6): 4.9%
activity at 10 µM (CYP3A4): 21.6%
IC50 [8]: 2 nM
activity at 10 µM (CYP2C9): 55.1%
inhibition [9]: Active
reduction in AKT S473 phosphorylation (qualitative) [10]: Active
reduction in AKT S473 phosphorylation (qualitative) (Activated CDC42 kinase 1 [11]): Active
GI50 at 72 h [12]: 636 nM
GI50 at 72 h [13]: 1970 nM
GI50 (OCI-AML-3 [15]): 37 nM
IC50 (Activated CDC42 kinase 1 [16]): 6 nM

Cc1cc(Nc2ncc3c(n2)N(C)C(=O)N(c2cc(NC(=O)c4cccc(C(F)(F)F)c4)ccc2C)C3)n(C)n1
reduction in P70S6K1 phosphorylation (active/inactive) [2]: Active
growth inhibition (GI) (OCI-AML-3 [17]): Active
GI50 (Mus musculus): 129 nM
activity at 10 µM (CYP2D6): 72%
activity at 10 µM (CYP3A4): > 100%
IC50 [8]: 5 nM
activity at 10 µM (CYP2C9): 38.3%
inhibition [9]: Active
reduction in AKT S473 phosphorylation (qualitative) [10]: Active
reduction in AKT S473 phosphorylation (qualitative) (Activated CDC42 kinase 1 [11]): Active
GI50 at 72 h [12]: 2060 nM
GI50 at 72 h [13]: 2460 nM
GI50 (OCI-AML-3 [15]): 208 nM
IC50 (Activated CDC42 kinase 1 [16]): 9 nM

CC(=O)N1CCN(c2ccc(Nc3ncc4c(n3)N(C)C(=O)N(c3cc(NC(=O)c5cccc(C(F)(F)F)c5)ccc3C)C4)cn2)CC1
inhibition (Activated CDC42 kinase 1 [1]): Dose-dependent effect
growth inhibition (GI) (OCI-AML-3 [17]): Active
Activity (OCI-AML-3 [3]): Active
growth inhibition (GI) (OCI-AML-3 [4]): Active
GI50 (Mus musculus): 59 nM
activity at 10 µM (CYP2D6): 83.1%
Activity (OCI-AML-3 [5]): 15 - 30%
Activity (OCI-AML-3 [6]): Active
activity at 10 µM (CYP3A4): 88.5%
Activity (OCI-AML-3 [7]): Active
IC50 [8]: 1 nM
activity at 10 µM (CYP2C9): 15.6%
GI50 at 72 h [12]: 402 nM
GI50 at 72 h [13]: 2480 nM
Activity (OCI-AML-3 [14]): Active
GI50 (OCI-AML-3 [15]): 179 nM
IC50 (Activated CDC42 kinase 1 [16]): 8 nM
